According to ChEMBL document CHEMBL2086311, “UDP made a highly promising stable, potent, and selective P2Y6-receptor agonist upon introduction of a boranophosphate moiety” (Bioorg Med Chem, 2012):
pEC50: −log10 of the molar value. Active and inactive are the calls of the source. No cut-off for these calls is given here.

Target: P2Y purinoceptor 4 (Homo sapiens, UniProt P51582)
Experiment: Agonist activity at human GFP-tagged P2Y4 receptor expressed in human 1321N1 cells assessed as intracellular calcium mobilization up to 100 uM by fura2/AM-based fluorescence spectrophotometry
Format: functional, cell-based
In short: (§1)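 Human P2Y2, P2Y4 or P2Y6 receptors with GFP fusion, stably expressed in 1321N1 astrocytoma cells (no endogenous P2X/P2Y), selected with 0.5 mg/mL G418. Cells on coverslips at ~80% density were loaded with 2 µM fura 2/AM plus 0.02% pluronic acid in Na-HBS pH 7.4 for 30 min at 37 °C. Nucleotide was superfused at 37 °C, usually 10^-8 to ≥10^-5 M, sometimes to 10^-4 M. Read-out was 340/380 nm excitation ratio at 510 nm emission. Values are mean maximal amplitude ± SE.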

P2Y purinoceptor 4, sequence (P51582 whole entry): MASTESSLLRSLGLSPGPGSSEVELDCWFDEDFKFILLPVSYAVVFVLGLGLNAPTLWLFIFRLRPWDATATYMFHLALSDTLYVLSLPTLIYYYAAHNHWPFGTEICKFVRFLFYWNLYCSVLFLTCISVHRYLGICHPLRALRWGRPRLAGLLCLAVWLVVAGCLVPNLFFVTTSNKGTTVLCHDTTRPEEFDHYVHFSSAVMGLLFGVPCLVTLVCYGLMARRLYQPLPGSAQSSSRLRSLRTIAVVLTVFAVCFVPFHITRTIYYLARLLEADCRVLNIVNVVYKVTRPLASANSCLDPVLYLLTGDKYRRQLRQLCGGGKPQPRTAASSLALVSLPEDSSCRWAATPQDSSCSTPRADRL

SMILES | Activity
B[P@](=O)(OC[C@H]1O[C@@H](n2cc(OC)c(=O)[nH]c2=O)[C@H](O)[C@@H]1O)OP(=O)(O)O | inactive
B[P@@](=O)(OC[C@H]1O[C@@H](n2cc(OC)c(=O)[nH]c2=O)[C@H](O)[C@@H]1O)OP(=O)(O)OP(=O)(O)O | inactive
B[P@@](=O)(OC[C@H]1O[C@@H](n2cc(OC)c(=O)[nH]c2=O)[C@H](O)[C@@H]1O)OP(=O)(O)O | inactive
COc1cn([C@@H]2O[C@H](COP(=O)(O)OP(=O)(O)OP(=O)(O)OC[C@H]3O[C@@H](n4cc(OC)c(=O)[nH]c4=O)[C@H](O)[C@@H]3O)[C@@H](O)[C@H]2O)c(=O)[nH]c1=O | inactive
B[P@@](=O)(OC[C@H]1O[C@@H](n2cc(OC)c(=O)[nH]c2=O)[C@H](O)[C@@H]1O)OP(=O)(O)OP(=O)(O)OC[C@H]1O[C@@H](n2cc(OC)c(=O)[nH]c2=O)[C@H](O)[C@@H]1O | inactive

Results, then the molecule that gave them:

Activity | SMILES
inactive | B[P@](=O)(OC[C@H]1O[C@@H](n2cc(OC)c(=O)[nH]c2=O)[C@H](O)[C@@H]1O)OP(=O)(O)OP(=O)(O)OC[C@H]1O[C@@H](n2cc(OC)c(=O)[nH]c2=O)[C@H](O)[C@@H]1O
inactive | BP(=O)(OP(=O)(O)OC[C@H]1O[C@@H](n2cc(OC)c(=O)[nH]c2=O)[C@H](O)[C@@H]1O)OP(=O)(O)OC[C@H]1O[C@@H](n2cc(OC)c(=O)[nH]c2=O)[C@H](O)[C@@H]1O
inactive | B[P@](=O)(OC[C@H]1O[C@@H](n2cc(OC)c(=O)[nH]c2=O)[C@H](O)[C@@H]1O)OP(=O)(O)OP(=O)(O)O

Target: T1, P2Y purinoceptor 6 (Homo sapiens, UniProt Q15077)
Experiment: Agonist activity at human GFP-tagged P2Y6 receptor expressed in human 1321N1 cells assessed as intracellular calcium mobilization by fura2/AM-based fluorescence spectrophotometry
Format: functional, cell-based
In short: as §1

T1 sequence (Q15077 whole entry): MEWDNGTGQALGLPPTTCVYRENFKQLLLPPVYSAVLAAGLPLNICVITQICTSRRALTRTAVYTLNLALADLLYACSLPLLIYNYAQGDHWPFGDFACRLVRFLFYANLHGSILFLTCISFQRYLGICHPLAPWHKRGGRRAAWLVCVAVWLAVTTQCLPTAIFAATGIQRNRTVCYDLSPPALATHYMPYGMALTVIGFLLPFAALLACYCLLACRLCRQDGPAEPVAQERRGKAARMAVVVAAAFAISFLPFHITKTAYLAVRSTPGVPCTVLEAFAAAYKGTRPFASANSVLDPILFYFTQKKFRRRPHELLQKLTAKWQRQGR

SMILES | pEC50
B[P@](=O)(OC[C@H]1O[C@@H](n2cc(OC)c(=O)[nH]c2=O)[C@H](O)[C@@H]1O)OP(=O)(O)O | 5.37
B[P@@](=O)(OC[C@H]1O[C@@H](n2cc(OC)c(=O)[nH]c2=O)[C@H](O)[C@@H]1O)OP(=O)(O)OP(=O)(O)O | 4.95
COc1cn([C@@H]2O[C@H](COP(=O)(O)OP(=O)(O)OP(=O)(O)OC[C@H]3O[C@@H](n4cc(OC)c(=O)[nH]c4=O)[C@H](O)[C@@H]3O)[C@@H](O)[C@H]2O)c(=O)[nH]c1=O | < 5.00
B[P@@](=O)(OC[C@H]1O[C@@H](n2cc(OC)c(=O)[nH]c2=O)[C@H](O)[C@@H]1O)OP(=O)(O)OP(=O)(O)OC[C@H]1O[C@@H](n2cc(OC)c(=O)[nH]c2=O)[C@H](O)[C@@H]1O | 7.22

The next lines start with the values.

pEC50 | SMILES
5.66 | B[P@](=O)(OC[C@H]1O[C@@H](n2cc(OC)c(=O)[nH]c2=O)[C@H](O)[C@@H]1O)OP(=O)(O)OP(=O)(O)OC[C@H]1O[C@@H](n2cc(OC)c(=O)[nH]c2=O)[C@H](O)[C@@H]1O
6.70 | BP(=O)(OP(=O)(O)OC[C@H]1O[C@@H](n2cc(OC)c(=O)[nH]c2=O)[C@H](O)[C@@H]1O)OP(=O)(O)OC[C@H]1O[C@@H](n2cc(OC)c(=O)[nH]c2=O)[C@H](O)[C@@H]1O

Target: T1, P2Y purinoceptor 6
Experiment: Ratio of UDP EC50 to compound EC50 for human GFP-tagged P2Y6 receptor
In short: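 Human P2Y6 receptor-GFP construct stably expressed in 1321N1 astrocytoma cells (no endogenous P2X/P2Y). Cells loaded with 2 µM fura-2/AM plus 0.02% pluronic acid in Na-HBS (pH 7.4), 30 min, 37 °C. Superfused at 37 °C with nucleotide, usually 10^-8 M to at least 10^-5 M. [Ca2+]i read as 340/380 nm excitation ratio, emission 510 nm. EC50 from concentration–response curves.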

SMILES | Ratio EC50
B[P@@](=O)(OC[C@H]1O[C@@H](n2cc(OC)c(=O)[nH]c2=O)[C@H](O)[C@@H]1O)OP(=O)(O)O | 19
B[P@@](=O)(OC[C@H]1O[C@@H](n2cc(OC)c(=O)[nH]c2=O)[C@H](O)[C@@H]1O)OP(=O)(O)OP(=O)(O)OC[C@H]1O[C@@H](n2cc(OC)c(=O)[nH]c2=O)[C@H](O)[C@@H]1O | 2.5

Target: P2Y purinoceptor 2 (Homo sapiens) (UniProt P41231)
Experiment: Agonist activity at human GFP-tagged P2Y2 receptor expressed in human 1321N1 cells assessed as intracellular calcium mobilization up to 100 uM by fura2/AM-based fluorescence spectrophotometry
Format: functional, cell-based
In short: as §1

P2Y purinoceptor 2 (Homo sapiens), sequence (P41231 whole entry): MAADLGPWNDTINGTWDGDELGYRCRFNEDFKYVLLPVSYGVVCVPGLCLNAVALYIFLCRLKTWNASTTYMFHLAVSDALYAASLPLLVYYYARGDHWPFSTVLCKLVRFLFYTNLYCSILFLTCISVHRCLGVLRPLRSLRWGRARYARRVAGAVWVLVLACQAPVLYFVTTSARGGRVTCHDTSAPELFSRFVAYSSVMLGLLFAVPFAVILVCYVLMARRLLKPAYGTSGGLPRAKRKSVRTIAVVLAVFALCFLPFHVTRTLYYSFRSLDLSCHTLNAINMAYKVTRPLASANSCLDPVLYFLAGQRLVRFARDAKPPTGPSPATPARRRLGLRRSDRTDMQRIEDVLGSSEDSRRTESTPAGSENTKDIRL

SMILES | Activity
B[P@](=O)(OC[C@H]1O[C@@H](n2cc(OC)c(=O)[nH]c2=O)[C@H](O)[C@@H]1O)OP(=O)(O)O | inactive
B[P@@](=O)(OC[C@H]1O[C@@H](n2cc(OC)c(=O)[nH]c2=O)[C@H](O)[C@@H]1O)OP(=O)(O)OP(=O)(O)O | inactive
B[P@@](=O)(OC[C@H]1O[C@@H](n2cc(OC)c(=O)[nH]c2=O)[C@H](O)[C@@H]1O)OP(=O)(O)O | inactive
COc1cn([C@@H]2O[C@H](COP(=O)(O)OP(=O)(O)OP(=O)(O)OC[C@H]3O[C@@H](n4cc(OC)c(=O)[nH]c4=O)[C@H](O)[C@@H]3O)[C@@H](O)[C@H]2O)c(=O)[nH]c1=O | inactive
B[P@@](=O)(OC[C@H]1O[C@@H](n2cc(OC)c(=O)[nH]c2=O)[C@H](O)[C@@H]1O)OP(=O)(O)OP(=O)(O)OC[C@H]1O[C@@H](n2cc(OC)c(=O)[nH]c2=O)[C@H](O)[C@@H]1O | inactive

Next, values leading:

Activity | SMILES
inactive | B[P@](=O)(OC[C@H]1O[C@@H](n2cc(OC)c(=O)[nH]c2=O)[C@H](O)[C@@H]1O)OP(=O)(O)OP(=O)(O)OC[C@H]1O[C@@H](n2cc(OC)c(=O)[nH]c2=O)[C@H](O)[C@@H]1O
inactive | BP(=O)(OP(=O)(O)OC[C@H]1O[C@@H](n2cc(OC)c(=O)[nH]c2=O)[C@H](O)[C@@H]1O)OP(=O)(O)OC[C@H]1O[C@@H](n2cc(OC)c(=O)[nH]c2=O)[C@H](O)[C@@H]1O
inactive | B[P@](=O)(OC[C@H]1O[C@@H](n2cc(OC)c(=O)[nH]c2=O)[C@H](O)[C@@H]1O)OP(=O)(O)OP(=O)(O)O
